Measurements reported in ChEMBL document CHEMBL4513216, “Probing the Open Global Health Chemical Diversity Library for Multistage-Active Starting Points for Next-Generation Antimalarials” (ACS Infect Dis, 2020).

assay: Toxicity liver stage against HepG2, at 10uM; assay type: cell-based; parameters: test concentration 10 uM, cell line HepG2-A16-CD81EGFP; details: human, HepG2-A16-CD81EGFP cells; read-out: INHIBITION
Method in brief: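 Uninfected HepG2-A16-CD81EGFP cells, 3 × 10^3 per well, 1536-well, plated on prespotted compound at 10 μM final, parasite-free screening media added to match infected plates; puromycin 10 μM positive, DMSO 0.5% negative; run in parallel with 48 h PbLuc assay at 37 °C, 5% CO2; viability by CellTiter-Glo luminescence, normalized to controls.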

Row | SMILES | cytotoxicity at 10 µM [%]
1 | CSc1nnc(N(CCC#N)CCC#N)s1 | 8.95
2 | CCCS(=O)(=O)NC(C)C(=O)NCc1ccc(N2CCCC2)nc1 (stereo unspecified) | -11.8
3 | COc1ccc(CN2CC[C@H](c3nnc(-c4ccco4)o3)C2)cc1 | 0.0623
4 | Cc1cc(C)cc(NC(=O)c2cnc(N3CCN(C)CC3)nc2C)c1 | -15.5
5 | CCOC(=O)C1CC2(CCOCC2)N2CCC(=O)N12 (stereo unspecified) | 2.39
6 | COC1CN(C(=O)COC(C)=O)CCC(=O)N(C)c2ccccc21 (stereo unspecified) | -3.03
7 | COc1ccccc1N1CCN(c2nc(N)nc3[nH]cnc23)CC1 | 2.77
8 | Cc1c(C(=O)N2CCNC(=O)C2)sc2nc[nH]c(=O)c12 | 0.709
9 | CCOc1ccc(S(=O)(=O)NCCCc2ccc(N(C)C)cc2)cc1F | -5.67
10 | COC(=O)c1ccc(C(=O)N2CCC(c3nnc(C)s3)CC2)cc1 | 4.95
11 | CNC(=O)c1ccc2c(OC)n(C)nc2c1 | -2.43
12 | O=C(NCCc1ccncc1)[C@H]1C[C@@H]2CCN(c3nncs3)C[C@H]2O1 | 4.36
13 | CCn1cc(NC(=O)C2CCC(=O)N2Cc2ccco2)cn1 (stereo unspecified) | -0.607
14 | COc1cccc(O[C@H]2CCN(c3nc(C)cc(C)n3)CC[C@@H]2O)c1 | 2.58
15 | Cc1ccc(S(=O)(=O)N2CC[C@@H]3C[C@H](NC(=O)c4ccncc4)[C@@H]32)cc1 | 0.385
16 | CC(C)c1ccc(CC2(C)Cc3cc(CC(=O)O)ccc3O2)cc1 (stereo unspecified) | 6.65
17 | Cn1ncc2ccc(C3CCCN(Cc4cccs4)C3)nc21 (stereo unspecified) | 1.88
18 | COCc1ccc(C(=O)N2CCC(c3cc4ncc(C)nc4[nH]3)C2)cc1 (stereo unspecified) | -25.6
19 | COc1ccccc1Oc1cncc(C2CCCN(CC(N)=O)C2)n1 (stereo unspecified) | -15.5
20 | Cc1nccc(C2CCCCN2Cc2ccccc2)n1 (stereo unspecified) | -28.2
21 | Cc1noc(C)c1-c1cc(C2CCNCC2)ccn1 | -16.6
22 | CCc1cc(C(=O)N2CCC(c3cc4ncccc4cn3)CC2)on1 | -13
23 | Cc1ccccc1CNC(=O)c1ccccc1-n1cc(CN)cn1 | -21

Row | SMILES | cytotoxicity at 10 µM [%]
24 | Cc1cccnc1C(=O)N1C[C@@H]2CC[C@H](Oc3cccc(F)c3)[C@@H]2C1 | 0.297
25 | CN1CCCC1c1ccnc(C(=O)N(C)C2CCCCC2)c1 (stereo unspecified) | -21.5
26 | CN(C)C(=O)C1CN(Cc2ccsc2)CCN(S(C)(=O)=O)C1 (stereo unspecified) | 14.4
27 | Cn1cc(CN2CCCC(CCCc3ccccn3)(C(N)=O)C2)cn1 (stereo unspecified) | -24.5
28 | CNC(=O)C1(c2cnccn2)CCCN1C(=O)c1ccc(OC)cc1 (stereo unspecified) | -12.9
29 | Cc1ncccc1Oc1nccnc1C1CCCN(C(C)C)C1 (stereo unspecified) | -10.1
30 | COc1ccc(-n2cnc(Cl)c2CO)cc1 | 2.49
31 | O=C(Nc1cnn(CC(F)F)c1)c1cccc(-n2cnnn2)c1 | 6.01
32 | CN(CCCOc1ccccc1)Cc1nccn1C | 2.07
33 | Cc1ccc(C(=O)NC2CCN(C(C)C)C2)c(=O)[nH]1 (stereo unspecified) | 5.26
34 | NC(=O)C1CCCN1C(=O)c1cc(C2CC2)nc2ccc(F)cc12 (stereo unspecified) | 1.75
35 | COc1cccc(C2CCCN2C(=O)c2ccc(=O)n(C)c2)c1 (stereo unspecified) | -1.72
36 | Cc1nc(CNC(=O)NCC(F)(F)F)oc1C | -1.72
37 | O=C(NC1CCS(=O)(=O)c2ccccc21)c1cccs1 (stereo unspecified) | -0.0399
38 | CC(C)(CNC(=O)C1CCCN1S(C)(=O)=O)N1CCOCC1 (stereo unspecified) | 2.72
39 | Cc1noc(C)c1NS(=O)(=O)c1cc(Cl)c(Cl)c(C(=O)O)c1 | 4.86
40 | CCOCCC1(CNC(=O)c2ccncc2Cl)CCC1 | 5.38
41 | COC(=O)NCC(=O)NCC(C)(C)c1cccc(Br)c1 | -3.01
42 | CCNC(=O)COc1ccc(C(=O)NC(C)CCc2ccco2)cc1 (stereo unspecified) | 12.2
43 | CC(C)c1noc(CCC(=O)NC(C)c2nnc3n2CCC3)n1 (stereo unspecified) | 2.59
44 | CCS(=O)(=O)N1CCC(NCC2CNc3cc(C)nn3C2)CC1 (stereo unspecified) | 0.286
45 | Cc1ccc(C)c(CC(=O)NC2(C#N)CCOCC2)c1 | 6.31
46 | CCN(C1CCN(c2cccc(F)c2C(C)=O)CC1)S(C)(=O)=O | 5.17

Row | SMILES | cytotoxicity at 10 µM [%]
47 | CC(C)C1CCCN1C(=O)c1ccc(-n2ncc(C#N)c2N)cc1 (stereo unspecified) | -1.89
48 | CCSc1ccc(C(=O)N2CCCCC2C(=O)N2CCCC2)cn1 (stereo unspecified) | 10.5
49 | O=C(CCc1ccncc1)Nc1ccc(OCC2CCOCC2)cc1 | -2.98
50 | O=C(c1ccc(F)c(F)c1)N1CCCCC1c1nc[nH]n1 (stereo unspecified) | -7.47
51 | COCCC(=O)N1CCCC1c1cccc(C)c1C (stereo unspecified) | 5.79
52 | C=C(C)CN1C(=O)CC(Cc2ccc(F)cc2)C1=O (stereo unspecified) | 1.62
53 | CCN(C(=O)CN1CCCC1c1cccs1)c1ccccc1C (stereo unspecified) | 3.7
54 | CCCN1CCC(Nc2nc(CC)ns2)CC1 | -2.59
55 | COCc1cccc(C(=O)N(C)Cc2ncc(C)c(OC)c2C)c1 | -13.1
56 | O=C(Nc1ccccn1)C1CCN(Cc2cccc3c2OCCO3)CC1 | -0.586
57 | CC(C)C(=O)N1CCC(NCc2c(C(C)C)nn(C)c2N(C)C)CC1 | 5.21
58 | O=C1CCN(CCCS(=O)(=O)c2ccc(Cl)cc2)CCN1 | 2.43
59 | CC(C)(C)OC(=O)N1CSC[C@@H]1C(=O)NCc1ccsc1 | 8.77
60 | Cn1ncnc1NCc1ccc(Br)cc1 | -11.9
61 | CCC(C)N(C)CCNC(=O)NCc1cccc(-n2cncn2)c1 (stereo unspecified) | -8.1
62 | Cc1nc(C)n(C2CCCN(C(=O)CCc3ccncc3)C2)n1 (stereo unspecified) | -5.23
63 | CCN1CC[C@@H]2OC[C@H](C(=O)NCc3cccs3)C[C@@H]2C1 | -106
64 | Cn1ncc2c1C(COCC1CC1)CN(Cc1ccco1)C2 (stereo unspecified) | -78.6
65 | Cn1ccc(C(=O)NC2CCC23CCN(C(=O)N2CCCC2)CC3)c1 (stereo unspecified) | 2.01
66 | Cc1cc2nc(C3CCCCC3)c(-c3ccnc(NCCO)n3)cn2n1 | -0.0295
67 | Cc1cc(C(=O)N2CCC3(CC2)c2nc[nH]c2CCN3CC(C)C)no1 | 11.1
68 | COC(=O)c1ccc(CNC2CC(=O)N(Cc3cccc(F)c3)C2)cc1 (stereo unspecified) | 4.43
69 | COCc1nnc(C(=O)N(C)Cc2cnc3ccccn23)o1 | 1.69

Row | SMILES | cytotoxicity at 10 µM [%]
70 | CCn1cncc1C1CC(=O)Nc2c1c(C)nn2C (stereo unspecified) | -0.557
71 | CC(C)N1CC(C(=O)N2CCc3c(nc(CC4CC4)[nH]c3=O)C2)CC1=O (stereo unspecified) | -8.25
72 | Cc1cccc2[nH]c(C3CCN(C(=O)c4cnc[nH]c4=O)CC3)nc12 | 2.75
73 | CCNc1ncc(C(=O)NCCNc2ccncc2C)cn1 | -6.83
74 | COc1cccc(C(=O)N2C[C@@H](CN(C)CCO)[C@@H](CO)C2)c1C | -4.17
75 | CN1CCCN(C[C@@H]2CN(c3nc(C(N)=O)cs3)C[C@@H]2CO)CC1 | 2.67
76 | CC(=O)NCCNC(=O)CCn1c(C)cc2ccccc21 | 6.26
77 | CCC[C@H]1CN(C(=O)Cn2ccccc2=O)C[C@@H]1NS(C)(=O)=O | 11.1
78 | O=C(CCCc1ccc(Cl)cc1)N1CCC(c2nnc[nH]2)CC1 | 18.3
79 | CN(C)CCOc1cccc(CN2CCCC3(C2)CN(C)C(=O)O3)c1 (stereo unspecified) | -5.82
80 | CCCc1cc(C(=O)N[C@H](C)[C@@H](O)c2ccc(O)cc2)n(C)n1 | 1.48
81 | Cc1cc(C)cc(N2CCN(C(=O)C3CN(C)C(=O)N3)CC2=O)c1 (stereo unspecified) | -5.13
82 | Cc1nsc(NC(=O)N2CCN(Cc3ccccc3F)C(=O)C2)n1 | -4.25
83 | N#Cc1ccccc1CN1CCC(c2nccn2CC2CCC2)CC1 | -10.1
84 | COCCn1cnnc1C(C)NC(=O)c1[nH]c2c(C)cc(C)cc2c1C (stereo unspecified) | -9.11
85 | CC[C@@]1(O)CCN(C(=O)c2ccc(-n3cnnc3)cc2)C[C@H]1O | 3.86
86 | Cc1cccc2c1nc(CCO)n2-c1ccc(NS(C)(=O)=O)nc1 | 2.34
87 | CCNC(=O)N1CCC(Nc2nccc(NCC)n2)CC1 | -3.6
88 | CC(C)NCC1(O)CCCN(CCC2CCCCC2)C1=O (stereo unspecified) | -2.53
89 | CCC(C(=O)NC(C)(C)C)n1ccc2ncccc2c1=O (stereo unspecified) | 3.69
90 | Nc1nnc(CCCNC(=O)c2ccc(C3CCCNC3)cc2)s1 (stereo unspecified) | -1.28
91 | Cc1nc(NCCSc2cnn[nH]2)c2cccnc2n1 | 2.98
92 | CN1CCCC2(CCN(c3cccc(C#N)n3)C2)C1=O (stereo unspecified) | 3.61

Row | SMILES | cytotoxicity at 10 µM [%]
93 | O=C1CCC(=O)N1c1nn(Cc2ccccc2Cl)cc1Cl | -6.69
94 | COCCCNC(=O)CN(C)C(=O)c1ccccc1O | -7.04
95 | Cc1ccc2oc(C(=O)N3CCCC(n4ccnc4C)C3)cc2n1 (stereo unspecified) | -3.37
96 | COCc1ccccc1CNCc1c(C(C)C)nn(C)c1N(C)C | -7.83
97 | N#Cc1ccc(F)c(CN2CCCC2Cn2cccn2)c1 (stereo unspecified) | -7.69
98 | CCc1ccc(O)c(C(=O)NC2CCN(C(=O)OC)CC2)c1 | 1.89
99 | CC(Cn1ccnc1)NC(=O)C1(c2ccc(F)cc2)CC1 (stereo unspecified) | -9.62
100 | Cc1nc(C2CCN(Cc3ncc[nH]3)CC2)no1 | -28
101 | Cc1nocc1C(=O)N1CCOC2(COCCN(C(C)C)C2)C1 (stereo unspecified) | 10
102 | Cc1nc2c(cc1C(=O)O)CCN(Cc1ccsc1)CC2 | 9.62
103 | c1cncc(N2CCCn3nnc(COCC4CC4)c3C2)c1 | 5.5
104 | CN(C)C(=O)N1CCC2(CC1)CCN(Cc1ccccn1)C2=O | 2.05
105 | Cc1noc(C)c1CN1C[C@@H](N(C)Cc2ccco2)[C@H]2OCCC[C@H]21 | -70.9
106 | CN(C)S(=O)(=O)N1CCC[C@]2(C[C@@H](Oc3ncccc3F)CO2)C1 | -82.2
107 | CC(=O)N1CCOCC2(CCN(Cc3ccc(C)s3)CC2)C1 | -5.39
108 | CN(C)CCN1CCCC12CCN(C(=O)c1cccn1C)CC2 | -2.03
109 | c1csc(CN2CCn3c(Cn4cncn4)cnc3C2)c1 | -71.7
110 | c1csc(CN2CCc3nnc(COc4cncnc4)n3CC2)c1 | 2.49
111 | CN(C)S(=O)(=O)N1C[C@H]2CC[C@@H](C1)N(Cc1ccc3c(c1)OCCO3)C2 | 4.52
